These results are taken from ChEMBL document CHEMBL5108089, “Structure-based discovery of potent inhibitors of Axl: design, synthesis, and biological evaluation” (RSC Med Chem, 2022).

For one data set, the system named is T-24. Kind of data set: Antiproliferative activity against human T24 cells assessed as inhibition of cell growth incubated for 72 hrs by CCK-8 assay. Type of data set: functional.
Data set [1] can be described thus: Oral bioavailability in Sprague-Dawley rat at 5 mg/kg measured upto 24 hrs by LC-MS/MS analysis. Type of data set: ADME, organism-based. Particulars: in vivo.
Data set [2] in a line: Cmax in Sprague-Dawley rat at 1 mg/kg, iv measured upto 24 hrs by LC-MS/MS analysis. In kind it is ADME, organism-based. The arrangement: time < 24 hrs, dose 1 mg/kg, route iv. Particulars: in vivo.
A short description of data set [3]: Half-life in Sprague-Dawley rat at 1 mg/kg, iv measured upto 24 hrs by LC-MS/MS analysis. In kind it is ADME, organism-based. Conditions: in vivo.
Data set [4] can be described thus: Metabolic stability in human liver microsomes assessed as half-life preincubated for 10 mins followed by NADPH addition and measured upto 60 mins by LC-MS/MS analysis. In kind it is ADME, Microsome. Particulars: time < 70 min. A general note: Liver microsomes are vesicles of endoplasmic reticulum, rich in cytochrome P450 enzymes.
For data set [5], the target named is T1, Tyrosine-protein kinase receptor UFO (Homo sapiens, UniProt P30530).
T1 sequence (P30530 whole entry): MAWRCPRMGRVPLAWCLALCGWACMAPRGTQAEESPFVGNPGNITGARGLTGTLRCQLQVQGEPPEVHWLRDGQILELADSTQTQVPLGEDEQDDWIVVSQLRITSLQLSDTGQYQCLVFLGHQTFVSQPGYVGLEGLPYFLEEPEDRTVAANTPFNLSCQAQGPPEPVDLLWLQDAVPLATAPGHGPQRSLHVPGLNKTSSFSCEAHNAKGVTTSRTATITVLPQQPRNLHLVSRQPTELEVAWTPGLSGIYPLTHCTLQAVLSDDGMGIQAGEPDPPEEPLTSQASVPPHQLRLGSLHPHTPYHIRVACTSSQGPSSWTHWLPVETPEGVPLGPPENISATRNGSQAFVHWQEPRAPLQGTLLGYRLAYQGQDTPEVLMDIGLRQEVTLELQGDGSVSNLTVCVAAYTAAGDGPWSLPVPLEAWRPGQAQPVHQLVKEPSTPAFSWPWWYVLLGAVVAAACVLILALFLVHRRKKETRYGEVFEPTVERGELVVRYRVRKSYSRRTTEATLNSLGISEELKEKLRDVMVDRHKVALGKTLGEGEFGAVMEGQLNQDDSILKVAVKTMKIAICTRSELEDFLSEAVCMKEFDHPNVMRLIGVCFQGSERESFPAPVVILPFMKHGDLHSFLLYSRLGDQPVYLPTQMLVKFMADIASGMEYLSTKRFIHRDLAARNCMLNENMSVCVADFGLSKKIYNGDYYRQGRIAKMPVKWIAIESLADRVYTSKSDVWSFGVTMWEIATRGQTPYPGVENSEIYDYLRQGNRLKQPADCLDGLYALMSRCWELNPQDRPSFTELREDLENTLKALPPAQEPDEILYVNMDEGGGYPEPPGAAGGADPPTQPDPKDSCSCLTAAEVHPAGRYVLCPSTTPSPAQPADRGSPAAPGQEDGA
Kind of data set: Inhibition of human Axl using KKSRGDYMTMQIG as substrate incubated for 40 mins in the presence of [gamma33P]ATP by scintillation counting analysis.

For another data set, the system named is NAMALVA. Kind of data set: Antiproliferative activity against human NAMALVA cells assessed as inhibition of cell growth incubated for 72 hrs by CCK-8 assay. Type of data set: functional. A digest of the protocol:
(§1)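 Plated at 10000 cells/well. Dose series topped at 10 uM for test compound and at 1 uM for the staurosporine reference. Read-outs were CC50 and maximum % inhibition.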

In the next data set the test system is OVCAR-3. Kind of data set: Antiproliferative activity against human OVCAR-3 cells assessed as inhibition of cell growth incubated for 72 hrs by CCK-8 assay. In kind it is functional.
The test system of another data set is 143B. As to the kind of experiment: Antiproliferative activity against human 143B cells assessed as inhibition of cell growth incubated for 72 hrs by CCK-8 assay. In kind it is functional.
Data set [6] is described as follows: Intrinsic clearance in human. Type of data set: ADME.
Data set [7] can be described thus: Intrinsic clearance in rat. Type of data set: ADME.
Another data set has as its system ASPC1. Kind of data set: Antiproliferative activity against human ASPC1 cells assessed as inhibition of cell growth incubated for 72 hrs by CCK-8 assay. Type of data set: functional. A digest of the protocol: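 5000 cells/well. Test compound was titrated from 10 uM and staurosporine control from 1 uM. Values are CC50 and maximum % inhibition.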
For orientation: Tetrazolium dyes change colour on reduction, which living cells bring about.

In a further data set the test system is NCI-H226. Kind of data set: Antiproliferative activity against human NCI-H226 cells assessed as inhibition of cell growth incubated for 72 hrs by CCK-8 assay. In kind it is functional.
Data set [8] in a line: AUC (0 to last) in Sprague-Dawley rat at 1 mg/kg, iv measured upto 24 hrs by LC-MS/MS analysis. Type of data set: ADME, organism-based. The arrangement: dose 1 mg/kg, time < 24 hrs, route iv. Particulars: in vivo.
A further data set concerns KU812 cell line. As to the kind of experiment: Antiproliferative activity against human KU812 cells assessed as inhibition of cell growth incubated for 72 hrs by CCK-8 assay. In kind it is functional. A digest of the protocol:
as §1

A further data set has as its system MGC-803. As to the kind of experiment: Antiproliferative activity against human MGC-803 cells assessed as inhibition of cell growth incubated for 72 hrs by CCK-8 assay. Type of data set: functional.
In a further data set the test system is A-375. As to the kind of experiment: Antiproliferative activity against human A-375 cells assessed as inhibition of cell growth incubated for 72 hrs by CCK-8 assay. In kind it is functional.
The next data set deals with U-87 MG. Kind of data set: Antiproliferative activity against human U87 cells assessed as inhibition of cell growth incubated for 72 hrs by CCK-8 assay. Type of data set: functional, U-87MG ATCC.
A further data set deals with RS4-11. Kind of data set: Antiproliferative activity against human RS4-11 cells assessed as inhibition of cell growth incubated for 72 hrs by CCK-8 assay. In kind it is functional. A digest of the protocol: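 8000 cells/well. Test compound was serially diluted from a 10 uM top concentration and staurosporine from 1 uM. CC50 and maximum % inhibition are reported.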

A further data set has as its system CAL-27. As to the kind of experiment: Antiproliferative activity against human CAL-27 cells assessed as inhibition of cell growth incubated for 72 hrs by CCK-8 assay. In kind it is functional.

In general, CC50 refers to the concentration at which the toxic effect on the cells reaches its halfway point. The bioavailability is dose-corrected exposure relative to a reference, in per cent. High values mean good availability, low ones poor availability. As usually defined, the Cmax is the maximum level reached in the sampled fluid or tissue. For orientation: half-life means the time needed for the level to fall by half in the phase considered. In general, IC50 refers to the concentration that inhibits the measured activity by half. As usually defined, the CLint scaled is the capacity of the preparation to metabolise the compound, expressed as a volume cleared per time. A low value points to slow turnover.

With `CC(C)n1cnc(-c2ccccc2Nc2nc(Nc3ccc(N(C)C4CCN(C)CC4)cc3)ncc2Cl)n1`, the half-maximal cytotoxic concentration (CC50) was 933 nM with T-24; 494 nM with NAMALVA; 224 nM with OVCAR-3; 1340 nM in the data set on 143B; 755 nM with ASPC1; 1240 nM with NCI-H226. The CC50 with KU812 cell line came out at 233 nM; with MGC-803, 103 nM; with A-375 it was 23900 nM; with U-87 MG, 3010 nM; in the data set with RS4-11 it was 138 nM; with CAL-27, 107 nM. Further, the bioavailability in data set [1] worked out at 56.1%. The Cmax in [2] is 56.3 ng/mL. Also, the half-life was 6.6 h in [3] and 1.01 h in [4]. The IC50 in data set [5] turned out to be 5 nM. Besides, the intrinsic metabolic clearance (CLint scaled) came to 12 mL/min/kg in data set [6] and 33.9 mL/min/kg in data set [7]. The compound further yielded an AUClast in [8] of 422 ng·h/mL.
